The source made the active and inactive calls. The rule behind the calls is not given here.
Columns and labels:
[1] = AUC (0 to infinity) in Sprague-Dawley rat at 0.8 mg/kg, po; format: ADME, organism-based; design: dose 0.8 mg/kg, route oral, time infinity; conditions: plasma
Procedure, shortened: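 Female Sprague–Dawley rats received a single dose by the iv or oral route. AUC from 0 to infinity was reported alongside terminal half-life, Vss, clearance and absolute oral bioavailability.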

[2] = target: Dipeptidyl peptidase 4 (Homo sapiens) (UniProt P27487); assay: Inhibition of human DPP4 at 10 uM
[3] = target: Endothelin-converting enzyme 1 (Homo sapiens) (UniProt P42892); assay: Inhibition of human ECE1 at 10 uM
[4] = target: Neprilysin (Homo sapiens) (UniProt P08473); assay: Inhibition of human NEP at 10 uM
[5] = target: Plasminogen (Homo sapiens) (UniProt P00747); assay: Inhibition of human plasmin at 10 uM
A2780 = assay: Cytotoxicity against human A2780 cells; format: functional, cell-based
Procedure, shortened: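 Antiproliferative activity was measured in A2780 ovarian carcinoma cells with a standard colorimetric assay of cell proliferation and viability. Results are expressed as IC50.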

[6] = Volume of distribution at steady state in Sprague-Dawley rat at 0.2 mg/kg, iv; format: ADME, organism-based; design: dose 0.2 mg/kg, route intravenous; conditions: in vivo, read-out: Vdss
Procedure, shortened: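 Single-dose pharmacokinetics after iv or oral administration in female Sprague–Dawley rats and in CD-1 mice; plasma exposure (AUC0–∞) used to derive steady-state volume of distribution, clearance, terminal half-life and absolute oral bioavailability.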

[7] = AUC (0 to infinity) in CD1 mouse at 10 mg/kg, po; format: ADME, organism-based; design: time infinity, dose 10 mg/kg, route oral; conditions: plasma
Procedure, shortened: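 CD-1 mice received a single dose by the iv or oral route. AUC from 0 to infinity was reported with terminal half-life, Vss, clearance and absolute oral bioavailability.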

[8] = Oral bioavailability in CD1 mouse at 10 mg/kg; format: ADME, organism-based; conditions: in vivo
Procedure, shortened: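 CD-1 mice given a single iv dose (4 mg/kg) and a single oral (po) dose (10 mg/kg). Plasma AUC0-∞ was measured, and absolute oral bioavailability F (%) was calculated from the oral versus iv exposure.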

Mus musculus = assay: Inhibition of 20S proteasome beta5beta1 subunit binding in human RPMI 8226 cells xenografted mouse; format: functional, organism-based
Cytochrome P450 1A2 = Cytochrome P450 1A2 (Homo sapiens, UniProt P05177); assay: Inhibition of human recombinant CYP1A2 upto 30 uM; format: ADME; conditions: recombinant enzyme
Procedure, shortened: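 Recombinant human cytochrome P-450 isoforms were tested with fluorescent P-450 substrates, at test concentrations up to 30 µM.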

Cytochrome P450 2C9 = Cytochrome P450 2C9 (Homo sapiens, UniProt P11712); assay: Inhibition of human recombinant CYP2C9 upto 30 uM; format: ADME; conditions: recombinant enzyme
Procedure, shortened: (§1)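 Recombinant human P-450 isoforms (1A2, 2C9, 2C19, 2D6) with fluorescent P-450 substrates; tested at concentrations up to 30 µM to gauge inhibition.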

Cytochrome P450 2C19 = Cytochrome P450 2C19 (Homo sapiens, UniProt P33261); assay: Inhibition of human recombinant CYP2C19 upto 30 uM; format: ADME; conditions: recombinant enzyme; procedure, shortened: as §1
[9] = target: Cathepsin D (Homo sapiens) (UniProt P07339); assay: Inhibition of human cathepsin D at 10 uM
[10] = target: Cathepsin E (Homo sapiens) (UniProt P14091); assay: Inhibition of human cathepsin E at 10 uM
[11] = target: Cathepsin G (Homo sapiens) (UniProt P08311); assay: Inhibition of human cathepsin G at 10 uM
[12] = target: Procathepsin L (Homo sapiens) (UniProt P07711); assay: Inhibition of human cathepsin L at 10 uM
[13] = target: Cathepsin S (Homo sapiens) (UniProt P25774); assay: Inhibition of human cathepsin S at 10 uM
[14] = target: Cathepsin Z (Homo sapiens) (UniProt Q9UBR2); assay: Inhibition of human cathepsin Z at 10 uM
Chymase = Chymase (Homo sapiens, UniProt P23946); assay: Inhibition of human chymase
[15] = Inhibition of human chymotrypsin
Procedure, shortened: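 Cross-reactivity was tested against human pancreas α-chymotrypsin using a fluorogenic specific substrate. Results are expressed as IC50.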

[16] = target: 72 kDa type IV collagenase (Homo sapiens) (UniProt P08253); assay: Inhibition of human MMP2 at 10 uM
[17] = target: Neutrophil collagenase (Homo sapiens) (UniProt P22894); assay: Inhibition of human MMP8 at 10 uM
Sus scrofa = species on record: Sus scrofa; assay: Inhibition of pig pancreatic elastase 1 at 10 uM
[18] = target: Disintegrin and metalloproteinase domain-containing protein 17 (Homo sapiens) (UniProt P78536); assay: Inhibition of human TACE at 10 uM
[19] = Metabolic stability in dog liver microsomes; format: ADME, Canis lupus familiaris, Microsome
[20] = Metabolic stability in human liver microsomes; format: ADME, Microsome

Sequence of Neutrophil collagenase (Homo sapiens) (P22894 101-467 limits assumed): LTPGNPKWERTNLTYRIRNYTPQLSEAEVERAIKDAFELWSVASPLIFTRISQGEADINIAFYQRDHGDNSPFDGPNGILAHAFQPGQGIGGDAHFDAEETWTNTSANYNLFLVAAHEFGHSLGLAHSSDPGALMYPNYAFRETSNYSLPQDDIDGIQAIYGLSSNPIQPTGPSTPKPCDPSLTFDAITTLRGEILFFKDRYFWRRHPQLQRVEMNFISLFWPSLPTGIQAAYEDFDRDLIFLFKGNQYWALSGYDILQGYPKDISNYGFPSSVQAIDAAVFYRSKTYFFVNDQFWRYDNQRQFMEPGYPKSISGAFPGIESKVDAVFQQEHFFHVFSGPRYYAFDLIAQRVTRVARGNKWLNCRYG
Sequence of Cathepsin Z (Homo sapiens) (Q9UBR2 whole entry): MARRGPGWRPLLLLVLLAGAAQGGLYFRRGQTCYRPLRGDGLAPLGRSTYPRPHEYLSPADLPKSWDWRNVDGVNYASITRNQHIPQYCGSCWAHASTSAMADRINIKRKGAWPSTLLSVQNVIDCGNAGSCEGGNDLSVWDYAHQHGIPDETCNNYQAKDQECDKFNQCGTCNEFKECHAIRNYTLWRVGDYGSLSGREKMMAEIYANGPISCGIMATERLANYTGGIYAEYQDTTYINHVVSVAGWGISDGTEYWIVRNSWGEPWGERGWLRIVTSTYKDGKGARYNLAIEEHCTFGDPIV
Sequence of Disintegrin and metalloproteinase domain-containing protein 17 (Homo sapiens) (P78536 whole entry, the tested form may be a part): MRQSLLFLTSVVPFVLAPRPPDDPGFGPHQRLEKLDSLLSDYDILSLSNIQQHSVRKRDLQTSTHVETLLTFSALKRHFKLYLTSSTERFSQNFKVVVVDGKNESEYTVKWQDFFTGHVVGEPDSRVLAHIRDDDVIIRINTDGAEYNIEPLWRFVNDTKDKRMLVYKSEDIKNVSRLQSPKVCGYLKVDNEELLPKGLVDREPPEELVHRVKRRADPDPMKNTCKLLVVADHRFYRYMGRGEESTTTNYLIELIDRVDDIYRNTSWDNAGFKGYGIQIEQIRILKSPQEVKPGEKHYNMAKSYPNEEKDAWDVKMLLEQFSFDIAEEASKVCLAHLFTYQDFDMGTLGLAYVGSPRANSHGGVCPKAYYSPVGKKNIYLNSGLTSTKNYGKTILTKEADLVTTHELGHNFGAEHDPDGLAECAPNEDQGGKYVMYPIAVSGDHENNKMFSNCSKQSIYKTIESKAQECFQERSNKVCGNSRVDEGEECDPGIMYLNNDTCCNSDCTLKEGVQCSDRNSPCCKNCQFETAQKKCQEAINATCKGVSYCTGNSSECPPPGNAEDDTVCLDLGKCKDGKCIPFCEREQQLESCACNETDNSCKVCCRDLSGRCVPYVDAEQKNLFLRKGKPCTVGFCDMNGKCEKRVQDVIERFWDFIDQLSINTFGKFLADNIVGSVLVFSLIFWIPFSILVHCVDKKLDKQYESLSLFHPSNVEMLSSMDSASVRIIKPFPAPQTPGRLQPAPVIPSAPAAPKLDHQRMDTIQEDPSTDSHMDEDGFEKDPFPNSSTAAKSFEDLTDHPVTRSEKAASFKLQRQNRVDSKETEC
Sequence of Cytochrome P450 1A2 (P05177 whole entry, canonical isoform): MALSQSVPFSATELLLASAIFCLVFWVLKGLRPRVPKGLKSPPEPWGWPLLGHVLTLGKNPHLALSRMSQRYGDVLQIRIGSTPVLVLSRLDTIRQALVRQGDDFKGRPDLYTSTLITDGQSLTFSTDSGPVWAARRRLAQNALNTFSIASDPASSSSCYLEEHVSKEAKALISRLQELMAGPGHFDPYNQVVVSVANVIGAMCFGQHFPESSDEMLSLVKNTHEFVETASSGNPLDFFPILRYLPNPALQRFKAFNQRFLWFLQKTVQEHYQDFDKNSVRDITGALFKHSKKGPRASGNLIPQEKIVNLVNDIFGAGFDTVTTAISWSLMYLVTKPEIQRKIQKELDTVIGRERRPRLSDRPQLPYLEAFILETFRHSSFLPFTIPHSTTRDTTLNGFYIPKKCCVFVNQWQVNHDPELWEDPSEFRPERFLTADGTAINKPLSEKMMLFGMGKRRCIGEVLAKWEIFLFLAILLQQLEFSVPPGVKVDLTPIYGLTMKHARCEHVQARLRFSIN
Sequence of Dipeptidyl peptidase 4 (Homo sapiens) (P27487 whole entry, looked up): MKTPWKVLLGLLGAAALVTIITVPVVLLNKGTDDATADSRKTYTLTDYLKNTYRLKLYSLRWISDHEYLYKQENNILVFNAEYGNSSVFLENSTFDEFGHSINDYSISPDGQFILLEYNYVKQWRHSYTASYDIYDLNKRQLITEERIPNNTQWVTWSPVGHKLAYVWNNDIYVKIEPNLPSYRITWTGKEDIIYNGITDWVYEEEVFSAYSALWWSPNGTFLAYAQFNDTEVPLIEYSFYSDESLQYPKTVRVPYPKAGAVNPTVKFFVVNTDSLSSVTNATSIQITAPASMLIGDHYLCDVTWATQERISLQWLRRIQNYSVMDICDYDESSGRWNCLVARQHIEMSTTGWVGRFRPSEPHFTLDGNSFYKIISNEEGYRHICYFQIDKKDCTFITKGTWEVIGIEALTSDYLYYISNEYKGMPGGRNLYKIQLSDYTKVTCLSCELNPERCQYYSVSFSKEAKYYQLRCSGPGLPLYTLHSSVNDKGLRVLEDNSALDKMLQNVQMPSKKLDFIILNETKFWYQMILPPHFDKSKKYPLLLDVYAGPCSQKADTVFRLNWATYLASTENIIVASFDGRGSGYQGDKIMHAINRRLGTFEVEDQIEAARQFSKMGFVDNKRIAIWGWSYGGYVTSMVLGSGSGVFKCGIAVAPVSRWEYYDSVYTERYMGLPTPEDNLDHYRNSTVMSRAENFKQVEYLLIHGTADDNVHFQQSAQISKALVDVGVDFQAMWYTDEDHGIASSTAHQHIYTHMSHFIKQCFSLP
Sequence of Neprilysin (Homo sapiens) (P08473 whole entry): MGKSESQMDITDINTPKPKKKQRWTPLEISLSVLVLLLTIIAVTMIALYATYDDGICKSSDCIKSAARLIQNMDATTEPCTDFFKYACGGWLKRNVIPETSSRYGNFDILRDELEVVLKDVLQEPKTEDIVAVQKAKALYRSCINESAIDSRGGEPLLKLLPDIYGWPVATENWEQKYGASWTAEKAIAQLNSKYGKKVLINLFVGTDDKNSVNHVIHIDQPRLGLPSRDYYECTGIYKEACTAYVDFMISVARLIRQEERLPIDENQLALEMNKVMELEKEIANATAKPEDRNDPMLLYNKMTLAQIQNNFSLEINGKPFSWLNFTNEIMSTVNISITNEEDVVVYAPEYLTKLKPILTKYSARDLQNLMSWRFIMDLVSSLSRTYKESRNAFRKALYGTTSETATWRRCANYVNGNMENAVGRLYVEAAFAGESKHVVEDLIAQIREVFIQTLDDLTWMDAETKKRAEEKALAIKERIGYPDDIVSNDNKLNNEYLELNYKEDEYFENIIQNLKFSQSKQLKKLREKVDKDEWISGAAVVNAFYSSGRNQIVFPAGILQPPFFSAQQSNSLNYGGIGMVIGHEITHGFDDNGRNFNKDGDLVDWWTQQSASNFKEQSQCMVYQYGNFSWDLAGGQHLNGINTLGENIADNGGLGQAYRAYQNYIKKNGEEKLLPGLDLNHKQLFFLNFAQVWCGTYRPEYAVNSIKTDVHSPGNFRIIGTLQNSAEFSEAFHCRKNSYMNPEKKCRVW
Sequence of 72 kDa type IV collagenase (Homo sapiens) (P08253 110-660 limits assumed): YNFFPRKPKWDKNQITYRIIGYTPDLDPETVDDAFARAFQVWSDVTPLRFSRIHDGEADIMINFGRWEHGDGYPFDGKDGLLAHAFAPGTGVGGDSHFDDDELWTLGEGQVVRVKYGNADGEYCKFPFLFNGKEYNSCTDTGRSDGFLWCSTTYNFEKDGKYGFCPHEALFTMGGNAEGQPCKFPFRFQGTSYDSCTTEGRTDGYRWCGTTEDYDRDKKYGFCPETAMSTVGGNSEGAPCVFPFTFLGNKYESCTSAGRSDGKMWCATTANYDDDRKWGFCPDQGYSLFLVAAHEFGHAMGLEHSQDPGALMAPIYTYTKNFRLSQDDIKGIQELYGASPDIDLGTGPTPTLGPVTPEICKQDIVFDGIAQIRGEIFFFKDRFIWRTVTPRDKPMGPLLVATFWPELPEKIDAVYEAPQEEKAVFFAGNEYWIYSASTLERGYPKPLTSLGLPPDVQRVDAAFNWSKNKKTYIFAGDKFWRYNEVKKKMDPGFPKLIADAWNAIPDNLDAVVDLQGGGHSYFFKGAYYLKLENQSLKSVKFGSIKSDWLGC
Sequence of Cathepsin D (Homo sapiens) (P07339 65-162 limits assumed): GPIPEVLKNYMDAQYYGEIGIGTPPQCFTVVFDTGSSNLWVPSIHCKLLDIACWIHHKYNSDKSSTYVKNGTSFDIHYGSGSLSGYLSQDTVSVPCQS
Sequence of Cathepsin D (Homo sapiens) (P07339 169-412 limits assumed): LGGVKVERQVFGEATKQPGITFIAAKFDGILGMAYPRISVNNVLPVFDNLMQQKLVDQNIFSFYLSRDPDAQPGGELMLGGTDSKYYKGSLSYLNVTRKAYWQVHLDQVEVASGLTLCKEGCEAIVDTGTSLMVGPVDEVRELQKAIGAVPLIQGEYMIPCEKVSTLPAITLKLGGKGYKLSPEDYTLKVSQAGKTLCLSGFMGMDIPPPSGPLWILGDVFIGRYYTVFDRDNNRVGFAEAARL
Sequence of Cathepsin S (Homo sapiens) (P25774 115-331 limits assumed): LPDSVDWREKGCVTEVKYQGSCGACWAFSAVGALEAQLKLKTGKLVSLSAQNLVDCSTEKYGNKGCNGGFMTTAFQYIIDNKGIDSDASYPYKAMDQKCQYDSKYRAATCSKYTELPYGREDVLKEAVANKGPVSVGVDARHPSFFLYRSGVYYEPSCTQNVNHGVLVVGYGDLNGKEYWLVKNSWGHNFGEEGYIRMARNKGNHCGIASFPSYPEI
Sequence of Cathepsin G (Homo sapiens) (P08311 whole entry): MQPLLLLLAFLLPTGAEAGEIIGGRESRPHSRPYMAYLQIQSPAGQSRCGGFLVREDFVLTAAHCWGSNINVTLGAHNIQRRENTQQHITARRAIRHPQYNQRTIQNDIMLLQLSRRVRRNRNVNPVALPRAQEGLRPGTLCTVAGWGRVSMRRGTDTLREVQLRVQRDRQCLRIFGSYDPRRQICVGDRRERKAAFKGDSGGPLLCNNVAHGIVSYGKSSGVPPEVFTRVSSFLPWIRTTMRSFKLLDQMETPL

AUC(0-inf) [1]: 2200 ng·h/mL | inhibition [2]: -5% | inhibition [3]: 21% | inhibition [4]: 12% | inhibition [5]: -1% | Vd [6]: 18.1 L/kg | AUC(0-inf) [7]: 2850 ng·h/mL | bioavailability [8]: 39% | Activity (Cytochrome P450 1A2): Not Active | Activity (Cytochrome P450 2C9): Not Active | Activity (Cytochrome P450 2C19): Not Active | inhibition [9]: 1% | inhibition [10]: -3% | inhibition [11]: 86% | inhibition [12]: 27% | inhibition [13]: 12% | inhibition [14]: 5% | IC50 (Chymase): 3.53 µM | IC50 [15]: 5.33 µM | inhibition [16]: -5% | inhibition [17]: -1% | inhibition (Sus scrofa): -6% | inhibition [18]: 1% | half-life [19]: > 40 min | half-life [20]: > 40 min
SMILES: CC(C)C[C@H](NC(=O)[C@@H](NC(=O)c1cccc(-c2ccccc2)n1)[C@@H](C)O)B(O)O [DELANZOMIB]
IC50 (A2780): 0.0137 µM | Activity (Mus musculus): inactive

Source: ChEMBL document CHEMBL1141651, “Discovery of a potent, selective, and orally active proteasome inhibitor for the treatment of cancer” (J Med Chem, 2008)
